{
  "source": "paper PMC12412049",
  "about": "(Journal of controlled release : official journal of the …, 2025)",
  "key": {"U87MG cells [1]": {"system": "U87MG cells", "assay": "In vitro uptake in U87MG cells", "assay_type": "cell-based, human", "settings": "for Uptake percentage dose (%AD), total / Uptake %AD, intracellular: mean ± SD; for Uptake %AD, intracellular: internalized fraction (1 M NaOH lysis); for Share of radioactivity internalized by cells: after co-incubation 4 h"}, "U87MG tumor [2]": {"system": "U87MG tumor", "assay": "In vivo radiotherapy in U87MG tumor-bearing mice", "settings": "for Median survival: U87MG glioma-bearing mice; for Median survival / Tumor weight at the end of the treatment / Tumor volume: 66.6 MBq; for Tumor weight at the end of the treatment / Tumor volume: U87MG tumor-bearing mice, mean ± SD; for Tumor weight at the end of the treatment: 20 days post-treatment, n = 5/group"}, "U87MG cells [3]": {"system": "U87MG cells", "assay": "CCK-8 cell viability of U87MG cells with radiolabeled compounds", "settings": "0.1 and 0.2 MBq"}, "MCF-7 tumor [4]": {"system": "MCF-7 tumor", "set-up": "species or system mice", "settings": "mouse, in vivo"}, "U87MG cells [5]": {"system": "U87MG cells", "assay": "Intracellular ROS level assay", "assay_type": "cell-based, human", "settings": "24 h co-incubation", "method_in_brief": "(§1)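 U87MG cells were seeded at 2 × 10^5 cells/well and grown 24 h at 37°C. They were then exposed 24 h in serum-free medium to PBS or to unlabeled or 64Cu-labeled peptide conjugate at 0, 25, 50 or 100 μM. Cells were PBS-washed, trypsinized, pelleted at 3000 rpm for 3 min and washed. Intracellular GSH (GSH/GSSG) and ROS were read with commercial kits. Values are mean ± SD.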"}, "U87MG tumor [6]": {"system": "U87MG tumor", "assay": "Biodistribution study in U87MG tumor-bearing mice", "settings": "mouse, in vivo"}, "U87MG tumor [7]": {"system": "U87MG tumor", "assay": "Tumor section staining", "assay_type": "in vivo, mice", "settings": "tumor sections"}, "MCF-7 tumor [8]": {"system": "MCF-7 tumor", "set-up": "species or system mice", "settings": "mouse, in vivo, 72 h"}, "U87MG cells [9]": {"system": "U87MG cells", "assay": "Intracellular GSH content measurement", "assay_type": "cell-based, human", "settings": "24 h co-incubation", "method_in_brief": "as §1"}, "U87MG tumor [10]": {"system": "U87MG tumor", "assay": "PET imaging in U87MG tumor-bearing mice", "settings": "mouse, in vivo; for Tumor uptake (PET ROI analysis): iv, 7.4 MBq"}, "[11]": {"assay": "TEM morphology of self-assembled peptide", "assay_type": "physicochemical", "method_in_brief": "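Peptide was dissolved in water above its CMC, with or without 1 mM GSH added to mimic intracellular reducing conditions. Samples were incubated 10 min, applied to copper grids and air-dried overnight. Particle morphology and size were imaged by TEM, with size given as mean ± SD.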"}, "[12]": {"assay": "DLS hydrodynamic diameter and zeta potential", "assay_type": "physicochemical", "settings": "mean ± SD"}, "Critical micelle": {"assay": "Critical micelle", "assay_type": "physicochemical", "settings": "pyrene fluorescent probe, tangent method; DP1R 0.1-100 μM, each with 1 mM GSH"}, "[13]": {"settings": "0.05 MBq, 4 h, 37°C, gamma counter"}, "[14]": {"settings": "normalized to stained control (set as 1.0), mean ± SD"}},
  "data": [
    {"compound": "[^64Cu]Cu-DOTA-c(RGDyK) [[^64Cu]Cu-DR]", "values": [
      {"measurement": "Uptake percentage dose (%AD), total", "setting": "U87MG cells [1]; [13]", "value": "1.56 ± 0.78", "unit": "%AD"},
      {"measurement": "Uptake %AD, intracellular", "setting": "U87MG cells [1]; 0.05 MBq, 4 h", "value": "0.10 ± 0.02", "unit": "%AD"},
      {"measurement": "Share of radioactivity internalized by cells", "setting": "U87MG cells [1]; 0.05 MBq", "value": 87.82, "unit": "%"},
      {"measurement": "Median survival", "setting": "U87MG tumor [2]", "value": 26, "unit": "days"},
      {"measurement": "Tumor weight at the end of the treatment", "setting": "U87MG tumor [2]", "value": "0.87 ± 0.03", "unit": "g"},
      {"measurement": "Tumor volume", "setting": "U87MG tumor [2]; twenty days after injection", "value": "407.00 ± 66.34", "unit": "mm^3"}
    ]},
    {"compound": "[Cl][64Cu][Cl]", "note": "[[^64Cu]CuCl2, reference compound]", "values": [
      {"measurement": "Uptake by U87MG cells (in words)", "setting": "U87MG cells [1]; 0.05-1 MBq, 4 h", "value": "Negligible uptake"},
      {"measurement": "Cytotoxicity against tumor cells (in words)", "setting": "U87MG cells [3]", "value": "Neither 0.1 MBq nor 0.2 MBq free [^64Cu]CuCl2 demonstrated notable cytotoxicity"},
      {"measurement": "Median survival", "setting": "U87MG tumor [2]", "value": 20, "unit": "days"},
      {"measurement": "Tumor weight at the end of the treatment", "setting": "U87MG tumor [2]", "value": "2.36 ± 0.35", "unit": "g"}
    ]},
    {"compound": "[^64Cu]Cu-DOTA-PEP1-c(RGDyK) (head to tail) [[^64Cu]Cu-DP1R]", "values": [
      {"measurement": "Uptake %AD relative to the [^64Cu]Cu-DR group", "setting": "U87MG cells [1]; 0.05 MBq, 4 h", "value": 5.83, "unit": "times"},
      {"measurement": "Uptake percentage dose (%AD), total", "setting": "U87MG cells [1]; [13]", "value": "9.09 ± 0.48", "unit": "%AD"},
      {"measurement": "Uptake %AD, intracellular", "setting": "U87MG cells [1]; 0.05 MBq, 4 h", "value": "8.27 ± 0.44", "unit": "%AD"},
      {"measurement": "Share of radioactivity internalized by cells", "setting": "U87MG cells [1]; 0.05 MBq", "value": 90.98, "unit": "%"},
      {"measurement": "Uptake percentage dose (%AD), total", "setting": "U87MG cells [1]; 0.1 MBq, 4 h", "value": "7.50 ± 0.32", "unit": "%AD"},
      {"measurement": "Tumor uptake in MCF-7 subcutaneous tumor model (in words)", "setting": "MCF-7 tumor [4]", "value": "no significant tumor uptake"},
      {"measurement": "Effect on intracellular ROS level (in words)", "setting": "U87MG cells [5]", "value": "enhance the ROS level"},
      {"measurement": "Blood pool uptake (biodistribution)", "setting": "U87MG tumor [6]; 72 h", "value": "1.01± 0.5", "unit": "%ID/g"},
      {"measurement": "Kidneys uptake (biodistribution)", "setting": "U87MG tumor [6]; 72 h", "value": "1.43 ± 0.09", "unit": "%ID/g"},
      {"measurement": "Tumor uptake (biodistribution)", "setting": "U87MG tumor [6]; 72 h", "value": "7.79 ± 1.08", "unit": "%ID/g"},
      {"measurement": "Apoptotic induction (TUNEL) vs PBS group", "setting": "U87MG tumor [7]", "value": 101.6, "unit": "fold"},
      {"measurement": "Ki-67 relative expression (proliferative activity)", "setting": "U87MG tumor [7]; IHC, normalized to stained control (set as 1.0), mean ± SD", "value": "1.35 ± 0.17"},
      {"measurement": "ROS relative fluorescence intensity", "setting": "U87MG tumor [7]; [14]", "value": "7.87 ± 0.70"},
      {"measurement": "TUNEL relative fluorescence intensity (apoptosis)", "setting": "U87MG tumor [7]; [14]", "value": "140.21 ± 24.88"},
      {"measurement": "γ-H2AX relative fluorescence intensity (DNA damage)", "setting": "U87MG tumor [7]; [14]", "value": "59.3 ± 11.49"},
      {"measurement": "Decrease in Ki-67 index", "setting": "U87MG tumor [7]; vs PBS group", "value": 3.1, "unit": "fold"},
      {"measurement": "Tumor uptake (biodistribution)", "setting": "MCF-7 tumor [8]", "value": "0.47 ± 0.10", "unit": "%ID/g"},
      {"measurement": "Effect on intracellular GSH (in words)", "setting": "U87MG cells [9]", "value": "effectively reduce intracellular GSH"},
      {"measurement": "Median survival", "setting": "U87MG tumor [2]", "value": 36, "unit": "days"},
      {"measurement": "Tumor weight at the end of the treatment", "setting": "U87MG tumor [2]", "value": "0.25 ± 0.03", "unit": "g"},
      {"measurement": "Tumor volume", "setting": "U87MG tumor [2]; twenty days after injection", "value": "122.20 ± 19.92", "unit": "mm^3"},
      {"measurement": "Tumor volume of PBS group relative to treated group", "setting": "U87MG tumor [2]; twenty days after injection", "value": 12.1, "unit": "times"},
      {"measurement": "Tumor volume of [^64Cu]Cu-DR group relative to [^64Cu]Cu-DP1R group", "setting": "U87MG tumor [2]; twenty days after injection", "value": 3.33, "unit": "times"},
      {"measurement": "Retention index (RI)", "setting": "U87MG tumor [10]", "value": "21.90% (± 41.29%)"},
      {"measurement": "Tumor retention vs. control via PET imaging", "setting": "U87MG tumor [10]", "value": 2, "unit": "fold"},
      {"measurement": "Tumor uptake (PET ROI analysis)", "setting": "U87MG tumor [10]; 4 h", "value": "6.90 ± 0.98", "unit": "%ID/g"},
      {"measurement": "Tumor uptake (PET ROI analysis)", "setting": "U87MG tumor [10]; 72 h", "value": "6.20 ± 1.61", "unit": "%ID/g"}
    ]},
    {"compound": "DOTA-PEP1-c(RGDyK) (head to tail) [DP1R]", "values": [
      {"measurement": "Nanostructure formation under TEM", "setting": "[11]; absence of GSH incubation", "value": "no nanostructure formation was observed"},
      {"measurement": "Average diameter of micelle-like structures under TEM", "setting": "[11]; in water above the CMC, 1 mM GSH, 10 min incubation, mean ± SD", "value": "approximately 27.55 ± 6.43 nm"},
      {"measurement": "Hydrodynamic diameter", "setting": "[12]; DLS in PBS, after incubation with GSH", "value": "284.28 ± 27.99", "unit": "nm"},
      {"measurement": "Zeta potential", "setting": "[12]; after incubation with GSH", "value": "−36.43 ± 1.89", "unit": "mV"},
      {"measurement": "Zeta potential", "setting": "[12]; before incubation with GSH", "value": "3.65 ± 0.49", "unit": "mV"},
      {"measurement": "Critical micelle concentration (CMC)", "setting": "Critical micelle", "value": 13.962, "unit": "µM"},
      {"measurement": "Reduction of intracellular GSH levels", "setting": "U87MG cells [9]; 25 μM", "value": 17, "unit": "%"},
      {"measurement": "Reduction of intracellular GSH levels", "setting": "U87MG cells [9]; 100 μM", "value": "exceeding 52%"}
    ]},
    {"compound": "[^64Cu]Cu-DOTA-PEP2-c(RGDyK) (head to tail) [[^64Cu]Cu-DP2R]", "values": [
      {"measurement": "Lower 72h tumor retention relative to DP1R probe", "setting": "U87MG tumor [6]", "value": 58, "unit": "%"},
      {"measurement": "Tumor uptake (biodistribution)", "setting": "U87MG tumor [6]; 72 h", "value": "3.28 ± 0.45", "unit": "%ID/g"},
      {"measurement": "Tumor uptake (PET ROI analysis)", "setting": "U87MG tumor [10]; 4 h", "value": "5.53 ± 0.36", "unit": "%ID/g"},
      {"measurement": "Tumor uptake (PET ROI analysis)", "setting": "U87MG tumor [10]; 72 h", "value": "2.93 ± 0.36", "unit": "%ID/g"}
    ]}
  ]
}
